{"data": "Assay results of several laboratories", "target": "Serine/threonine-protein kinase NLK (NLK, Homo sapiens, UniProt Q9UBE8)", "Residues used in one study (Q9UBE8 1-527)": "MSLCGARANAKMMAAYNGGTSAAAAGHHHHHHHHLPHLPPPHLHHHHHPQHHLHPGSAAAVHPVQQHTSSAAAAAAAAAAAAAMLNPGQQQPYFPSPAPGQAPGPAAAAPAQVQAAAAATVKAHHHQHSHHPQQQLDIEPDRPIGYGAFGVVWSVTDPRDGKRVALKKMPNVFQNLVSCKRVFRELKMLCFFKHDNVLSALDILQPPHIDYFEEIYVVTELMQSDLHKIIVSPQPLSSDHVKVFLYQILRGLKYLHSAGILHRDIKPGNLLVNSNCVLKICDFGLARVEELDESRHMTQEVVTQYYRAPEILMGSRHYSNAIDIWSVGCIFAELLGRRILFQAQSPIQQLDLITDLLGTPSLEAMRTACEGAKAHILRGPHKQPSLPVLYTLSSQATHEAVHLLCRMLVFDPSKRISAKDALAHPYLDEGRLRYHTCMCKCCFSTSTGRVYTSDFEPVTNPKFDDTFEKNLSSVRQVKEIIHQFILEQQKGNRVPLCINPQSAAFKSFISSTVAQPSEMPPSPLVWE", "note": "Lines come from different studies, so protocols differ."}
{"Structure (SMILES)": "Nc1ncc(-c2nc(N3CCOCC3)nc(N3CCOCC3)n2)c(C(F)F)n1", "read-out": "binding", "method": "competition with immobilised ligand", "tested at": "10 µM", "quantity": "remaining binding", "value": "88%"}
{"Structure (SMILES)": "Cn1cncc1[C@@](O)(COc1ccc(C#N)cc1-c1ccc(OC(F)(F)F)cc1)c1ccc(C#N)cc1", "read-out": "cell-free assay", "method": "competition with immobilised ligand", "tested at": "1 µM", "quantity": "remaining binding", "value": "100%"}
{"Structure (SMILES)": "Cn1cc(-c2cccc(N3CCc4c(sc5c4CC(C)(C)C5)C3=O)c2CO)cc(Nc2ccncn2)c1=O", "read-out": "enzyme activity", "action": "inhibitor", "tested at": "1 µM", "quantity": "inhibition", "value": "-10%"}
{"Structure (SMILES)": "N#CC1(c2ccccn2)CCN(Cc2cc(C(=O)O)c(=O)n3ccccc23)CC1", "read-out": "cell-free assay", "method": "competition with immobilised ligand", "tested at": "1 µM", "quantity": "remaining binding", "value": "100%"}
{"Structure (SMILES)": "Cn1cc(-c2cc(F)cc(N3CCn4c(cc5c4CCCC5)C3=O)c2CO)cc(Nc2ccc(N3CCN(C4COC4)CC3)cn2)c1=O", "read-out": "enzyme activity", "action": "inhibitor", "tested at": "0.1 µM", "quantity": "inhibition", "value": "-4%"}
{"Structure (SMILES)": "Cc1nn(C)cc1-c1nc2c(N3CCN(Cc4ccc(Cl)cc4)CC3)c(Cl)cnc2[nH]1", "read-out": "binding", "method": "competition with immobilised ligand", "tested at": "1 µM", "quantity": "remaining binding", "value": "72%"}
{"Structure (SMILES)": "COc1cc(Nc2ncc(F)c(Nc3ccc4c(n3)NC(=O)C(C)(C)O4)n2)cc(OC)c1OC", "read-out": "binding", "tested at": "10 µM", "quantity": "inhibition", "value": "0%"}
{"Structure (SMILES)": "COc1ncccc1-c1cnn2ccc(N3CCN(C(=O)OC(C)C)CC3)nc12", "read-out": "binding", "method": "competition with immobilised ligand", "tested at": "1 µM", "quantity": "remaining binding", "value": "100%"}
{"Structure (SMILES)": "O=c1[nH]c2ccccc2n1C1CCN(Cc2ccc(-c3[nH]c4cc5ncnc5cc4nc3-c3ccccc3)cc2)CC1", "read-out": "cell-free assay", "tested at": "0.5 µM", "quantity": "remaining signal", "value": "104%"}
